Source: PubChem (Sanford-Burnham Center for Chemical Genomics)
Most compounds without a hit are left out; they make up all but 1.4% or so of the library.
APOBEC3G inh – blocks human APOBEC3G single-stranded DNA deamination; recombinant A3G, ssDNA deamination FAM/TAMRA fluorescence; inhibition, % at 20 µM; actives 0.28% (n = 330,000); Q9HC16;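 active = inhibition of at least 40% at 20 µM, with no more than 30% in the related APOBEC3A deaminase screen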;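 also: plate controls were DMSO wells with A3G for no effect and wells lacking A3G enzyme for full effect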
Target sequence (Q9HC16 whole entry, looked up): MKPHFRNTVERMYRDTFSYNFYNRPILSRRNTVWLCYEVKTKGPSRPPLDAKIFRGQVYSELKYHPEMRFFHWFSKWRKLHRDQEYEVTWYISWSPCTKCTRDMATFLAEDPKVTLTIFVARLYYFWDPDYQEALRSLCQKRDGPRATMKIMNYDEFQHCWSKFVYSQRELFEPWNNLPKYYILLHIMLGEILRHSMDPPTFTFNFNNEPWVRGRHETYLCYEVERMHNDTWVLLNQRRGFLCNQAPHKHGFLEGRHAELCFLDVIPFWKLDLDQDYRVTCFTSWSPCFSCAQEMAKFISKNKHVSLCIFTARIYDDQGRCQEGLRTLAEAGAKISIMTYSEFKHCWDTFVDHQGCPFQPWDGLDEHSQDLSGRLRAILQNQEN
A3A deaminase – human APOBEC3A DNA deaminase inhibition. P31941. AID 493011. recombinant A3A, FAM/TAMRA ssDNA deamination fluorescence. inhibition, % at 20 µM. actives 0.41% (n = 330,000);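 active = at least 40% inhibition at 20 µM here, with at most 30% in a related deaminase screen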;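 also: plate controls were A3A with DMSO for no effect and wells lacking A3A enzyme for full effect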
Target sequence (P31941 whole entry, looked up): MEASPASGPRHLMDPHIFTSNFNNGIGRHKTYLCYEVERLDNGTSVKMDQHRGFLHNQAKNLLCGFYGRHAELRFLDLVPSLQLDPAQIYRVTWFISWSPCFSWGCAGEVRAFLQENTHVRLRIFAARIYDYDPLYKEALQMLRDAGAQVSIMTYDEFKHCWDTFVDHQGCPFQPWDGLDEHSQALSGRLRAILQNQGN
iPSC survival up – increases survival of single human iPS cells. hiPSC single-cell survival, ATPlite luminescence; 100% = ROCK inhibitor wells, 0% = DMSO. survival enhancement, % at 20 µM. actives 0.044% (n = 360,000). AID 602274; in the data active = survival enhancement above about 18%;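 also: cells exposed to compounds for 16 hours before the ATP read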
PfG6PD inh – PfG6PD (Plasmodium falciparum) enzyme inhibition | actives 0.78% (n = 350,000) | inhibition, % at 20 µM | AID 504690 | PfGluPho enzyme, NADPH resazurin-diaphorase fluorescence;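 active = inhibition reaching at least a set limit at 20 µM in the primary screen, cut at about 59% in these data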;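 also: 0% = DMSO wells with substrate and 100% = DMSO wells lacking glucose-6-phosphate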
HKDC1 inhibitor – inhibitors of human hexokinase HKDC1; Q2TB90; recombinant HKDC1, G6PDH/diaphorase resazurin coupled fluorescence; inhibition, % at 20 µM; actives 0.16% (n = 340,000); AID 493160;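 active = inhibition above about 35% when tested at 20 µM, limit read from the data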;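 also: plate controls were DMSO wells with enzyme for no effect and DMSO wells lacking enzyme for full effect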
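Material – in-house recombinant HK5 (HKDC1) enzyme · Quantity – HKDC1 at 5 µg/mL · Buffer or medium – pH 8.0 Tris buffer with 10 mM MgCl2 · Reagent – glucose with 1 mM ATP · Dosing – single 20 µM dose · Times – reaction time 90 min, room temperature, protected from light · Technique – resorufin fluorescence at 613 nm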
PfG6PD confirm – PfG6PD inhibition, single-dose confirmed; shares compounds with PfG6PD inh; actives 34% (n = 2,400); inhibition, % at 20 µM; AID 504753; recombinant PfGluPho, NADPH-diaphorase-resazurin fluorescence;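 active = inhibition of at least 50% at 20 µM in any single replicate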;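 also: 0% = DMSO with substrate and 100% = DMSO lacking glucose-6-phosphate substrate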
Diaph ctr 10uM – inhibits diaphorase or oxidizes, flagging false PfG6PD hits; shares compounds with PfG6PD inh; diaphorase-coupled resazurin reduction, fluorescence, NADPH 10 uM; inhibition, % at 20 µM; actives 39% (n = 820); AID 504862;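 active = average inhibition reaching 50% or more with the compound at 20 µM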;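 also: resorufin red fluorescence formed as diaphorase reduces resazurin using NADPH; 0% = DMSO with enzyme and 100% = DMSO without enzyme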
Diaph ctr 30uM – diaphorase inhibition or oxidation at 30 uM NADPH; AID 504863; Diaphorase/resazurin coupled assay, resorufin fluorescence; shares compounds with PfG6PD inh; inhibition, % at 20 µM; actives 29% (n = 820);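 active = inhibition averaging 50% or more, tested at 20 µM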;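 also: 0% = DMSO with enzyme and 100% = DMSO wells lacking diaphorase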
The depositor's hits bear a star; x = no result given.

SMILES	APOBEC3G inh	A3A deaminase	iPSC survival up	PfG6PD inh	HKDC1 inhibitor	PfG6PD confirm	others
COc1ccccc1/C=N/NC(=O)c1c(-c2ccccc2)noc1C	-1.7	1.1	-0.4	87.0*	6.5	65.7*	Diaph ctr 10uM=83.9*;Diaph ctr 30uM=63.6*
C/C=C/C1=CC(=O)C[C@H](c2ccc3c(c2)OCO3)C1	-9.5	0.1	1.1	5.0	5.8	x
CN(C)C(=O)CCc1ccc2c3c([nH]c2c1)[C@]1(C)[C@@H](C(=O)N2CCCCC2)C[C@H](CC(=O)NCCCn2ccnc2)C(=O)N1CC3	1.2	2.9	0.0	-1.2	-4.1	x
CN1CC2=Cc3ccccc3OC23Oc2ccccc2C=C3C1	-1.1	1.9	-3.9	119.8*	9.8	89.6*	Diaph ctr 10uM=86.1*;Diaph ctr 30uM=75.3*
COc1ccccc1-n1c(=S)[nH]c2c(sc(=S)n2-c2ccccc2C)c1=O	-7.6	-1.4	-0.3	71.9*	-2.2	23.4
Cc1ccccc1NC(=O)c1c(Cl)nc(C)c(Cl)c1C	3.0	-1.9	0.2	11.4	1.4	x
COCC(=O)N1CCC(Oc2ccc(C(=O)NC3Cc4ccccc4C3)cc2)CC1	-5.7	0.4	-0.4	3.8	-1.1	x
COc1ccc(C2CC(=O)Nc3cc(OC)c(OC)cc32)cc1 (stereo not drawn)	x	x	-1.8	4.3	x	x
Cc1nc2cc(NS(=O)(=O)c3cccc4cccnc34)ccc2s1	3.9	0.9	0.1	60.9*	-1.2	37.0
N#CCC(=O)N/N=C/c1ccc(Sc2nc3ccccc3s2)o1	-8.1	-2.3	-0.4	67.6*	2.0	21.4
CC(C)C1Cc2[nH][nH]c(=O)c2C(C2CC2)O1 (stereo not drawn)	x	x	1.3	x	x	x
O=S(=O)(Nc1cc(Sc2cccc3cccnc23)c(O)c2ccccc12)c1ccc(F)cc1	x	x	x	98.4*	27.7	84.8*	Diaph ctr 10uM=22.3;Diaph ctr 30uM=15.9
COc1ccc(/C=C/c2nc3ccccc3n2Cc2ccccc2OC)cc1	-8.0	-3.1	-1.8	76.3*	-4.6	22.4
COc1ccc(O)c(/C=N/NC(=O)CN2CCS(=O)(=O)CC2)c1	0.7	-6.3	-0.4	-25.7	-7.7	x
CC(=NNc1nc2ccccc2o1)c1ncccn1	x	x	10.3	3.2	-10.7	x
CCOc1ccccc1-n1c(=S)sc2c(=O)n(-c3ccccc3)c(=S)[nH]c21	-11.3	3.0	0.1	73.0*	-0.7	-5.3
Nn1c(CSc2nc3ccccc3o2)nnc1CSc1nc2ccccc2o1	2.1	-0.1	4.5	87.0*	9.7	59.9*	Diaph ctr 10uM=56.4*;Diaph ctr 30uM=48.3
C[n+]1cccc2cccc([O-])c21	x	x	0.1	82.4*	26.4	8.6
COCCN(C(=S)Nc1c(C)cc(C)cc1C)C(C)c1cccnc1 (stereo not drawn)	36.0	-1.5	1.3	69.1*	-8.2	29.6
CN(C)CC1CCC/C(=C/c2ccc(Cl)cc2)C1=O (stereo not drawn)	x	x	-1.6	60.4*	30.9	20.9
CCOc1cccc(-c2c(C(=O)N/N=C/c3ccc(C)s3)nnn2-c2nonc2N)c1	7.7	3.9	-0.7	66.7*	3.9	39.9
Cc1ccc(/C=N/NC(=O)CSc2nc3ccccc3n2C)s1	-6.5	-5.2	-0.1	117.1*	-0.7	87.2*	Diaph ctr 10uM=93.3*;Diaph ctr 30uM=79.3*
Cc1cc(C)n(-c2ccc(NC(=O)C3CCN(Cc4ccc(C)o4)CC3)cc2)n1	-5.2	-5.1	0.1	2.5	-5.8	x
O=C(Nc1ccccc1)N(O)c1ccc(Cl)cc1	-5.5	1.9	-3.3	86.7*	0.2	35.1
COc1ccccc1CC(=O)Nc1ccc(Cl)cc1C(=O)O	-1.3	0.3	0.2	41.8	-5.0	x
SMILES	APOBEC3G inh	A3A deaminase	iPSC survival up	PfG6PD inh	HKDC1 inhibitor	PfG6PD confirm	others
CCNc1cc2c(cc1O)CCC1C2CCC2(C)C(O)CCC12 (stereo not drawn)	x	x	-1.7	80.0*	2.1	49.8*	Diaph ctr 10uM=-6.6;Diaph ctr 30uM=-7.5
Cc1ccc(C(=O)N2CCN(c3ccc([N+](=O)[O-])cc3-n3cccc3)CC2)cc1	-10.3	-1.7	1.4	53.8	1.8	x
Cc1ccc(-n2c(C)nn(Cc3ccc([N+](=O)[O-])cc3)c2=O)cc1	-0.8	5.2	0.1	2.0	-7.4	x
CCC(C)(C)C1CCC2(CC1)NC(=S)N(c1ccccc1)N2 (stereo not drawn)	15.3	-2.8	-0.9	6.1	-1.1	x
COc1ccc(NC(=S)Nc2ccc3nsnc3c2)cc1	1.9	2.1	-2.7	89.0*	2.0	-11.6
COCCN(Cc1nc2ccccc2c(=O)[nH]1)C(=O)COc1c(C)cc(Cl)cc1C	-7.9	-0.3	0.3	72.4*	2.8	34.8
Cc1cc(C(=O)Nc2ccc(N3CCCC3)c(Cl)c2)ccc1[N+](=O)[O-]	-7.1	-4.2	0.3	67.4*	1.1	2.2
NC(=O)CSc1cn(Cc2ccccc2)c2ccccc12	-6.3	-1.1	-0.3	-0.9	-6.0	x
CCOc1ccc(C(=O)NN2CCOCC2)cc1	-5.2	-2.4	-0.3	-12.4	-5.3	x
O=C(Nc1scc(-c2ccccc2)c1C(=O)O)c1ccccc1Cl	-7.9	-5.3	-0.5	35.6	6.7	x
Oc1ccc(NCc2ccc(OCc3ccccc3)cc2)cc1	x	x	-0.7	66.1*	9.7	25.8
Cc1sc2nc(CN3CCN(c4ccc(O)cc4)CC3)[nH]c(=O)c2c1C	32.3	-2.9	-0.5	79.3*	13.5	48.9
O=C(CCCC(=O)n1cnc2ccccc21)n1cnc2ccccc21	-3.1	-1.4	3.0	-14.5	-11.8	x
CCC(=O)Nc1ccc(N2CCOCC2)c(S(=O)(=O)Nc2ccc(Cl)cc2)c1	37.1	1.8	-0.1	61.0*	-1.4	36.5
Cc1ccc(S(=O)(=O)/N=C2/C=C(C3C(=O)CC(C)(C)CC3=O)C(=O)c3ccccc32)cc1	-1.5	-4.7	-0.3	72.4*	28.1	73.4*	Diaph ctr 10uM=43.3;Diaph ctr 30uM=45.5
CC(NC(=O)CNC(=O)[C@@H]1Cc2ccccc2CN1)c1ccccc1 (stereo partly drawn)	-1.6	-2.1	-0.5	-13.5	-3.2	x
CCOc1ccc(C(=O)NC(=S)N(Cc2ccccc2)Cc2ccccc2)cc1	x	x	-0.7	-24.4	-31.5	x
COc1ccc(C(=O)Nc2cc(Cl)ccc2C(=O)O)cc1	-2.1	2.1	1.4	104.8*	6.2	50.7*	Diaph ctr 10uM=45.2;Diaph ctr 30uM=46.8
O=C(O)CCC(=O)N1CCN(Cc2ccc3c(c2)OCO3)CC1	-4.9	-7.7	0.0	-2.7	-5.2	x
Cc1c(NC(=O)c2ccc(NC(=O)C3CC3)cc2)cccc1C(=O)O	-4.4	-2.6	0.1	3.6	-4.4	x
CC(OC(=O)c1c[nH]c2ccccc12)C(=O)N1CCCC1 (stereo not drawn)	-8.0	-1.5	-0.4	5.7	-6.2	x
